Results from PMC10448036 (International Journal for Parasitology: Drugs and Drug …, 2023).
Read-outs that look alike come from different tables or passages of the source. Marks after values point to notes of the source that are not given here.

Tests used:
[1] = Adverse events / tolerability; assay type: in vivo; conditions: lambs, sc and oral treatments
[2] = system: plasma proteins; conditions: ref Mohammed Ali and Bogan, 1987; Hennessy, 1993; cited from earlier work
[3] = ref Hennessy and Ali, 1997; cited from earlier work
[4] = system: Other genera (Trichostrongylus spp.; Teladorsagia spp. and Oesophagostomum spp.); experiment: L3 from pooled faecal cultures, by genus; assay type: in vivo, lambs
In short: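 Naturally parasitized lambs (groups of 10) were dosed by weight on day 0 with two test compounds, alone or combined: the first at 5 mg/kg sc or 10 mg/kg oral, the second at 0.2 mg/kg sc or oral; untreated controls were kept. Rectal faeces were counted for epg by modified McMaster. Pooled group faecal cultures at days −1, 13, 22 and 28 gave L3 typed to genus. Genus efficacy = 100×(1−T/C) on arithmetic-mean epg partitioned by each genus's L3 proportion.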

[5] = system: Haemoncus spp.; experiment: L3 from pooled faecal cultures, by genus; assay type: in vivo, lambs
[6] = system: H. contortus population; conditions: SUL experimental farm, ref Castells, personal communication; cited from earlier work
[7] = system: susceptible H. contortus; conditions: single dose, sheep, absence of resistance, cited from earlier work
[8] = system: Nematodirus spp., Oesphagostomum spp. and Trichuris ovis; experiment: Adult nematode counts at necropsy; assay type: in vivo; conditions: 13 days post-treatment, sc and oral, lambs n = 2 per group
In short: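 Naturally parasitized lambs, ranked by epg and split into groups of 10, were dosed on day 0 by individual weight with two test compounds, alone or combined. The first was given at 5 mg/kg sc or 10 mg/kg oral, the second at 0.2 mg/kg sc or oral. An untreated control group was kept. At 13 and 28 days post-treatment, two random animals per group were killed by captive bolt and exsanguinated.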

[9] = system: multiple resistant gastrointestinal nematodes (mainly H. contortus); experiment: Faecal egg count reduction test; assay type: in vivo, lambs; conditions: for Nematode egg counts (mean): arithmetic mean; for Efficacy (%) [CI] (FECRT): 95% CI, Coles et al. (1992) formula
[10] = Plasma disposition kinetics; assay type: in vivo, lambs; conditions: for AUC0-LOQ / AUC0-∞: closantel in plasma, lambs
[11] = system: breast cancer resistance protein (BCRP); conditions: ref Pérez et al., 2009; cited from earlier work
[12] = system: P-gp; conditions: ref Lespine et al., 2006; cited from earlier work
[13] = most species, ref Zulalian et al., 1994; cited from earlier work
[14] = system: gastrointestinal nematodes; conditions: cattle, ref Leathwick and Miller (2013), cited from earlier work
[15] = 22 days post-treatment, subcutaneous
[16] = 28 days post-treatment, subcutaneous
[17] = Day 2 post-treatment, oral (CLO 10 mg/kg, MXD 0.2 mg/kg)
[18] = Day 2 post-treatment, subcutaneous (CLO 5 mg/kg, MXD 0.2 mg/kg)
[19] = Day 6 post-treatment, oral (CLO 10 mg/kg, MXD 0.2 mg/kg)
[20] = Day 6 post-treatment, subcutaneous (CLO 5 mg/kg, MXD 0.2 mg/kg)
[21] = Day 10 post-treatment, oral (CLO 10 mg/kg, MXD 0.2 mg/kg)
[22] = Day 13 post-treatment, oral (CLO 10 mg/kg, MXD 0.2 mg/kg)
[23] = Day 13 post-treatment, subcutaneous (CLO 5 mg/kg, MXD 0.2 mg/kg)
[24] = Day 22 post-treatment, oral (CLO 10 mg/kg, MXD 0.2 mg/kg)
[25] = Day 22 post-treatment, subcutaneous (CLO 5 mg/kg, MXD 0.2 mg/kg)
[26] = Day 28 post-treatment, oral (CLO 10 mg/kg, MXD 0.2 mg/kg)
[27] = Day 28 post-treatment, subcutaneous (CLO 5 mg/kg, MXD 0.2 mg/kg)
[28] = CLO co-administered with MXD by the sc route vs CLO alone, P < 0.05
[29] = CLO 10 mg/kg oral alone (CLOoral)

Compound	Adverse events [1]	Efficacy (%) ([4]; 22 days post-treatment, oral)	Efficacy (%) [4, 15]	Efficacy (%) ([5]; 22 days post-treatment, oral)	Efficacy (%) [5, 15]	Efficacy (%) ([5]; 28 days post-treatment, oral)	Efficacies of single dose [6]	Fate of Nematodirus spp., Oesphagostomum spp. and Trichuris ovis [8]	Nematode egg counts (mean) [9, 17]	Nematode egg counts (mean) [9, 18]	Nematode egg counts (mean) [9, 19]	Nematode egg counts (mean) [9, 20]	Nematode egg counts (mean) [9, 21]	Efficacy (%) [CI] (FECRT) [9, 22]	Nematode egg counts (mean) [9, 22]	Efficacy (%) [CI] (FECRT) [9, 23]	Nematode egg counts (mean) [9, 23]	Efficacy (%) [CI] (FECRT) [9, 24]	Nematode egg counts (mean) [9, 24]	Efficacy (%) [CI] (FECRT) [9, 25]	also measured
Cc1cc(C(C#N)c2ccc(Cl)cc2)c(Cl)cc1NC(=O)c1cc(I)cc(I)c1O (centres unmarked) [CLO, closantel]	No adverse events were observed	96%	100%	4%	0%	9%	above 85%	survive	630 ^b epg	790 ^b epg	550 ^b epg	530 ^b epg	770^c epg	84 [71–91] %	890 ^b epg	85 [72–92] %	830 ^b epg	83 [73–89] %	850 ^b epg	82 [67–91] %	Binding to plasma proteins [2]: > 99%; Biodegradation by the ruminal fluid [3]: not exposed to any significant biodegradation; Efficacy (%) [4, 16]: 99%; Efficacy (%) [5, 16]: 1%; Protection against reinfection up to ([7]; ref Hall et al., 1981): up to 28 days; Efficacy (FECRT) ([9]; 13 days post-treatment, drug alone, over the sc and oral treatments): 84 to 85%; Nematode egg counts (mean) [9, 25]: 863 ^b epg; Efficacy (%) [CI] (FECRT) [9, 26]: 66 [36–82] %; Nematode egg counts (mean) [9, 26]: 1350 epg; Efficacy (%) [CI] (FECRT) [9, 27]: 84 [57–94] %; Nematode egg counts (mean) [9, 27]: 650 epg; Longer MRT after co-administration [10, 28]: 42%; Longer T½el after co-administration [10, 28]: 39%; Plasma drug exposure (AUC0-LOQ) lower after oral than after sc treatment ([10]; CLO oral 10 mg/kg vs sc 5 mg/kg, P < 0.05): 34%; AUC0-LOQ ([10]; CLO 5 mg/kg sc alone (CLOSC)): 1570 ± 419^ab μg.d/mL; AUC0-∞ ([10]; CLO 5 mg/kg sc alone (CLOSC)): 2231 ± 662^ab μg.d/mL; AUC0-LOQ [10, 29]: 1042 ± 170^c μg.d/mL; AUC0-∞ [10, 29]: 1438 ± 367^b μg.d/mL; Quantified in plasma up to ([10]; post oral treatment): up to 28 days; Quantified in plasma up to ([10]; post sc treatment): up to 28 days
CO/N=C1\C[C@]2(C[C@@H]3C[C@@H](C/C=C(\C)C[C@@H](C)/C=C/C=C4\CO[C@@H]5[C@H](O)C(C)=C[C@@H](C(=O)O3)[C@]45O)O2)O[C@H](/C(C)=C/C(C)C)[C@H]1C [MXD, moxidectin]	No adverse events were observed	0%	0%	100%	100%	100%	above 85%	efficiently eliminated	240 ^ab epg	150 ^ab epg	340 ^ab epg	250^a epg	530 ^bc epg	80 [62–89] %	1140 ^b epg	92 [85–96] %	430 ^b epg	82 [53–93] %	888 ^b epg	80 [61–90] %	Interaction with BCRP [11]: identified as a BCRP substrate; Interaction with mammalian P-gp [12]: much weaker compared with ivermectin; Efficacy (%) ([4]; 13 days post-treatment, oral): 0%; Efficacy (%) ([4]; 28 days post-treatment, oral): 0%; Dose excreted unchanged in the faeces [13]: 90%; Efficacy (%) ([5]; 13 days post-treatment, oral): 100%; Protection against reinfection up to ([7]; ref Kerboeuf et al., 1995): ≤ 35 days; Nematode egg counts (mean) [9, 25]: 975 ^b epg; Efficacy (%) [CI] (FECRT) [9, 26]: 61 [6–84] %; Nematode egg counts (mean) [9, 26]: 1525 epg; Efficacy (%) [CI] (FECRT) [9, 27]: 74 [38–89] %; Nematode egg counts (mean) [9, 27]: 1013 epg; Efficacy ([14]; oral treatment): 91.1%; Efficacy ([14]; sc injection): 55.5%; AUC0-LOQ after the oral treatment as share of that after the sc treatment ([10]; MXD 0.2 mg/kg oral vs sc): 33%; Quantified in plasma up to ([10]; post oral treatment): ≤ 25 days; Quantified in plasma up to ([10]; post sc treatment): up to 28 days
